Experimental data taken from ChEMBL document CHEMBL4033712, “Synthesis and biological evaluation of new C-12(α/β)-(N-) sulfamoyl-phenylamino-14-deoxy-andrographolide derivatives as potent anti-cancer agents” (Bioorg Med Chem Lett, 2017).

Key:
Assay type in all cases: functional
EKVX = experiment: Anticancer activity against human EKVX cells assessed as cell growth at 10 uM after 48 hrs by sulforhodamine B assay relative to control; details: read-out: Activity
Outline: (§1)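 Single-dose NCI-60 panel screen: compound added at 10 µM and the culture incubated 48 h. The end point was read by protein staining with sulforhodamine B. The value is percent growth of treated cells relative to untreated control cells, reported as a mean graph across the panel.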

ACHN = experiment: Anticancer activity against human ACHN cells assessed as cell growth at 10 uM after 48 hrs by sulforhodamine B assay relative to control; details: read-out: Activity; outline: as §1
SK-MEL-2 = experiment: Anticancer activity against human SK-MEL-2 cells assessed as cell growth at 10 uM after 48 hrs by sulforhodamine B assay relative to control; details: SK-MEL-2, 48 h, read-out: Activity; outline: as §1
SW-620 = experiment: Growth inhibition of human SW620 cells incubated for 48 hrs by sulforhodamine B assay; details: SW-620, 48 h; for CC50: read-out: LC50 (the source's name)
Outline: (§2)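 NCI 60 human tumour cell line panel, five-dose study at 0.01, 0.1, 1, 10 and 100 µM, 48 h incubation. Sulforhodamine B protein-binding dye end point. GI50 (50% decrease in net cell growth), TGI (total growth inhibition) and LC50 (net 50% loss of initial cells) read from log concentration versus % growth inhibition curves.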

MDA-MB-468 = experiment: Anticancer activity against human MDA-MB-468 cells assessed as cell growth at 10 uM after 48 hrs by sulforhodamine B assay relative to control; details: MDA-MB-468, 48 h, read-out: Activity; outline: as §1
SNB-75 = experiment: Anticancer activity against human SNB75 cells assessed as cell growth at 10 uM after 48 hrs by sulforhodamine B assay relative to control; details: SNB-75, 48 h, read-out: Activity
Outline: (§3)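 NCI-60 single-dose screen: compound added at 10 µM, cultures incubated 48 h. End point by sulforhodamine B protein-binding dye. Value reported as percent growth of treated cells relative to untreated control cells.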

LOX IMVI = experiment: Anticancer activity against human LOXIMVI cells assessed as cell growth at 10 uM after 48 hrs by sulforhodamine B assay relative to control; details: read-out: Activity; outline: as §1
HCT-116 = experiment: Anticancer activity against human HCT116 cells assessed as cell growth at 10 uM after 48 hrs by sulforhodamine B assay relative to control; details: HCT-116, 48 h, read-out: Activity; outline: as §1
RXF 393 = experiment: Anticancer activity against human RXF393 cells assessed as cell growth at 10 uM after 48 hrs by sulforhodamine B assay relative to control; details: RXF 393, 48 h, read-out: Activity; outline: as §1
M14 = experiment: Anticancer activity against human M14 cells assessed as cell growth at 10 uM after 48 hrs by sulforhodamine B assay relative to control; details: M14, 48 h, read-out: Activity; outline: as §1
IGROV-1 = experiment: Growth inhibition of human IGROV1 cells incubated for 48 hrs by sulforhodamine B assay; details: IGROV-1, 48 h; for CC50: read-out: LC50 (the source's name)
Outline: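 NCI-60 five-dose screen at 0.01, 0.1, 1, 10 and 100 µM, 48 h incubation, sulforhodamine B end point. GI50 (50% decrease in net growth), TGI (total growth inhibition) and LC50 (net 50% loss of initial cells) taken from log concentration versus % growth inhibition curves.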

Malme-3M = experiment: Anticancer activity against human MALME-3M cells assessed as cell growth at 10 uM after 48 hrs by sulforhodamine B assay relative to control; details: read-out: Activity; outline: as §1
DU-145 = experiment: Anticancer activity against human DU145 cells assessed as cell growth at 10 uM after 48 hrs by sulforhodamine B assay relative to control; details: DU-145, 48 h, read-out: Activity; outline: as §1
KM12 = experiment: Anticancer activity against human KM12 cells assessed as cell growth at 10 uM after 48 hrs by sulforhodamine B assay relative to control; details: KM12, 48 h, read-out: Activity; outline: as §1
A498 = experiment: Anticancer activity against human A498 cells assessed as cell growth at 10 uM after 48 hrs by sulforhodamine B assay relative to control; details: A498, 48 h, read-out: Activity; outline: as §1
K562 = experiment: Anticancer activity against human K562 cells assessed as cell growth at 10 uM after 48 hrs by sulforhodamine B assay relative to control; details: K562, 48 h, read-out: Activity; outline: as §1
U-251 = experiment: Anticancer activity against human U251 cells assessed as cell growth at 10 uM after 48 hrs by sulforhodamine B assay relative to control; details: U-251, 48 h, read-out: Activity; outline: as §3
HL-60(TB) = experiment: Anticancer activity against human HL-60(TB) cells assessed as cell growth at 10 uM after 48 hrs by sulforhodamine B assay relative to control; details: HL-60, 48 h, read-out: Activity
Outline: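 NCI-60 human tumour panel single-dose screen: cells exposed to 10 µM compound for 48 h. Growth end point read with sulforhodamine B protein-binding dye. Expressed as percent growth of treated cells versus untreated control cells.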

NCI/ADR-RES = experiment: Anticancer activity against human NCI/ADR-RES cells assessed as cell growth at 10 uM after 48 hrs by sulforhodamine B assay relative to control; details: read-out: Activity; outline: as §1
OVCAR-5 = experiment: Anticancer activity against human OVCAR5 cells assessed as cell growth at 10 uM after 48 hrs by sulforhodamine B assay relative to control; details: OVCAR-5, 48 h, read-out: Activity; outline: as §1
SF-268 = experiment: Anticancer activity against human SF268 cells assessed as cell growth at 10 uM after 48 hrs by sulforhodamine B assay relative to control; details: SF-268, 48 h, read-out: Activity; outline: as §1
RPMI-8226 [1] = experiment: Growth inhibition of human RPMI8226 cells incubated for 48 hrs by sulforhodamine B assay; details: RPMI-8226, 48 h; for CC50: read-out: LC50 (the source's name); outline: as §2
UACC-257 = experiment: Anticancer activity against human UACC257 cells assessed as cell growth at 10 uM after 48 hrs by sulforhodamine B assay relative to control; details: UACC-257, 48 h, read-out: Activity; outline: as §3
NCI-H522 = experiment: Anticancer activity against human NCI-H522 cells assessed as cell growth at 10 uM after 48 hrs by sulforhodamine B assay relative to control; details: NCI-H522, 48 h, read-out: Activity; outline: as §1
A549 = experiment: Anticancer activity against human A549/ATCC cells assessed as cell growth at 10 uM after 48 hrs by sulforhodamine B assay relative to control; details: A549, 48 h, read-out: Activity; outline: as §1
NCI-H322M = experiment: Anticancer activity against human NCI-H322M cells assessed as cell growth at 10 uM after 48 hrs by sulforhodamine B assay relative to control; details: read-out: Activity; outline: as §1
OVCAR-4 = experiment: Anticancer activity against human OVCAR4 cells assessed as cell growth at 10 uM after 48 hrs by sulforhodamine B assay relative to control; details: OVCAR-4, 48 h, read-out: Activity; outline: as §1
RPMI-8226 [2] = experiment: Anticancer activity against human RPMI8226 cells assessed as cell growth at 10 uM after 48 hrs by sulforhodamine B assay relative to control; details: RPMI-8226, 48 h, read-out: Activity; outline: as §1

Row | SMILES | growth at 10 µM (EKVX) | growth at 10 µM (ACHN) | growth at 10 µM (SK-MEL-2) | GI50 (SW-620) | TGI (SW-620) | CC50 (SW-620) | growth at 10 µM (MDA-MB-468) | growth at 10 µM (SNB-75) | growth at 10 µM (LOX IMVI) | growth at 10 µM (HCT-116) | growth at 10 µM (RXF 393) | growth at 10 µM (M14) | GI50 (IGROV-1) | TGI (IGROV-1) | CC50 (IGROV-1) | growth at 10 µM (Malme-3M) | growth at 10 µM (DU-145) | growth at 10 µM (KM12) | growth at 10 µM (A498) | growth at 10 µM (K562) | also measured
1 | C=C1CC[C@@H]2[C@](C)(COC(C)=O)[C@H](OC(C)=O)CC[C@@]2(C)[C@H]1CC(Nc1ccc(S(=O)(=O)Nc2ncccn2)cc1)C1=CCOC1=O (stereo partly drawn) | 68.3% | -56.1% | 41.9% | 0.86 µM | 2.25 µM | 5.36 µM | -54% | 25.6% | -79.8% | -55% | -70% | 4.76% | 2.04 µM | 4.41 µM | 9.53 µM | -4.93% | 14.9% | -13.2% | 79% | 4.6% | growth at 10 µM (U-251): -19%; growth at 10 µM (HL-60(TB)): -17.2%; growth at 10 µM (NCI/ADR-RES): 16.1%; growth at 10 µM (OVCAR-5): -1.98%; growth at 10 µM (SF-268): 18.3%; GI50 (RPMI-8226 [1]): 0.54 µM; TGI (RPMI-8226 [1]): 3.12 µM; CC50 (RPMI-8226 [1]): > 100 µM; growth at 10 µM (UACC-257): 16.6%; growth at 10 µM (NCI-H522): -67.7%; growth at 10 µM (A549): 44.7%; growth at 10 µM (NCI-H322M): 50.9%; growth at 10 µM (OVCAR-4): 42.7%; growth at 10 µM (RPMI-8226 [2]): -12.7%
2 | C=C1CC[C@@H]2[C@](C)(COC(C)=O)[C@H](OC(C)=O)CC[C@@]2(C)[C@H]1CC(Nc1ccc(S(=O)(=O)Nc2nccs2)cc1)C1=CCOC1=O (stereo partly drawn) | 73.4% | -46.6% | 28.4% | 1.85 µM | 3.98 µM | 8.55 µM | -59.9% | 28.3% | -88.3% | -30.4% | -50.6% | 8.12% | 4.54 µM | 17.1 µM | 47.5 µM | 0.4% | 22.3% | -0.89% | 85% | 3.4% | growth at 10 µM (U-251): 4.21%; growth at 10 µM (HL-60(TB)): -20.9%; growth at 10 µM (NCI/ADR-RES): 9.2%; growth at 10 µM (OVCAR-5): 7.82%; growth at 10 µM (SF-268): 21.3%; GI50 (RPMI-8226 [1]): 2.49 µM; TGI (RPMI-8226 [1]): 7.62 µM; CC50 (RPMI-8226 [1]): > 100 µM; growth at 10 µM (UACC-257): 22.4%; growth at 10 µM (NCI-H522): -61.9%; growth at 10 µM (A549): 43.7%; growth at 10 µM (NCI-H322M): 59.9%; growth at 10 µM (OVCAR-4): 38%; growth at 10 µM (RPMI-8226 [2]): -13.3%
